Measurements published in ChEMBL document CHEMBL1122413, “Chloralanyl and propargylglycyl dipeptides. Suicide substrate containing antibacterials” (1983).
Values after ≈ are worked out from the molar mass of the structure shown. Where a SMILES comes first, the peptide text is derived from it. [ ]: non-standard residue; d: D form. Pra = C#CC[CH](N)C(=O)O

What was measured:
Escherichia coli = experiment: Minimum inhibitory concentration against Escherichia coli; format: functional
Procedure, shortened: (§1)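 Agar dilution on defined peptide susceptibility medium with peptide in serial twofold dilutions. Strains subcultured on blood or chocolate agar. Inoculum from overnight culture in liquid peptide medium, diluted to approx 1×10^7 cfu/mL, applied by Steers replicator. Plates incubated overnight at 37 °C. MIC taken as lowest concentration permitting fewer than ten colonies at 16–18 h.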

Klebsiella aerogenes = experiment: Minimum inhibitory concentration against Enterobacter aerogenes; format: functional; procedure, shortened: as §1
Enterobacter cloacae = experiment: Minimum inhibitory concentration against Enterobacter cloacae; format: functional; procedure, shortened: as §1
Haemophilus influenzae = experiment: Minimum inhibitory concentration against Hemophilus influenzae; format: functional
Procedure, shortened: (§2)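 Agar dilution on defined peptide susceptibility medium with hemin (25 μg/mL), NAD (25 μg/mL) and Isovitalex (1%) added, peptide in serial twofold dilutions. Colonies from overnight chocolate or blood agar resuspended in liquid peptide medium to 10⁸ cfu/mL, applied by Steers replicator. Incubation overnight at 37 °C under 7% CO₂. MIC: lowest concentration giving fewer than ten colonies at 16–18 h.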

Klebsiella pneumoniae = experiment: Minimum inhibitory concentration against Klebsiella pneumoniae; format: functional; procedure, shortened: as §1
Morganella morganii = experiment: Minimum inhibitory concentration against Morganella morganii; format: functional; procedure, shortened: as §1
Pseudomonas aeruginosa = experiment: Minimum inhibitory concentration against Pseudomonas aeruginosa; format: functional; procedure, shortened: as §1
Proteus mirabilis = experiment: Minimum inhibitory concentration against Proteus mirabilis; format: functional; procedure, shortened: as §1
Salmonella typhimurium [1] = experiment: Minimum inhibitory concentration against Salmonella Typhimurium; format: functional, Salmonella enterica subsp. enterica serovar Typhimurium; conditions: Salmonella enterica; procedure, shortened: as §1
Serratia marcescens = experiment: Minimum inhibitory concentration against Serratia marcescens; format: functional; procedure, shortened: as §1
Shigella flexneri = experiment: Minimum inhibitory concentration against Shigella flexneri; format: functional; procedure, shortened: as §1
[2] = tested on: Staphylococcus epidermidis; experiment: Minimum inhibitory concentration against Staphylococcus epidermidis; format: functional; procedure, shortened: as §1
Streptococcus agalactiae = experiment: Minimum inhibitory concentration against Streptococcus agalactiae; format: functional; procedure, shortened: as §2
Staphylococcus aureus = experiment: Minimum inhibitory concentration against Staphylococcus aureus; format: functional; procedure, shortened: as §1
Enterococcus faecalis = experiment: Minimum inhibitory concentration against Streptococcus faecalis; format: functional; procedure, shortened: as §1
Streptococcus pyogenes = experiment: Minimum inhibitory concentration against Streptococcus pyogenes; format: functional; procedure, shortened: as §2
Salmonella typhimurium [3] = experiment: Minimum inhibitory concentration against Salmonella Typhimurium

**Q.** How did the MIC (Escherichia coli) turn out when `N[C@@H](CCl)C(=O)N[C@@H](CCl)C(=O)O.O=C(O)C(F)(F)F` was run?
**A.** 1.56 mg/L

**Q.** And the MIC (Klebsiella aerogenes)?
**A.** 25 mg/L

**Q.** And the MIC (Enterobacter cloacae)?
**A.** 12.5 mg/L

**Q.** And the MIC (Haemophilus influenzae)?
**A.** 1.56 mg/L

**Q.** What about the MIC (Klebsiella pneumoniae) of the same compound?
**A.** > 100 mg/L

**Q.** And the MIC (Morganella morganii)?
**A.** 50 mg/L

**Q.** What about the MIC (Pseudomonas aeruginosa) of the same compound?
**A.** > 100 mg/L

**Q.** What about the MIC (Proteus mirabilis) of the same compound?
**A.** 50 mg/L

**Q.** And the MIC (Salmonella typhimurium [1])?
**A.** > 100 mg/L

**Q.** What about the MIC (Serratia marcescens) of the same compound?
**A.** > 100 mg/L

**Q.** What about the MIC (Shigella flexneri) of the same compound?
**A.** 12.5 mg/L

**Q.** What about the MIC [2] of the same compound?
**A.** 0.05 mg/L

**Q.** And the MIC (Streptococcus agalactiae)?
**A.** 0.39 mg/L

**Q.** What about the MIC (Staphylococcus aureus) of the same compound?
**A.** 0.05 mg/L

**Q.** And the MIC (Enterococcus faecalis)?
**A.** 3.12 mg/L

**Q.** What about the MIC (Streptococcus pyogenes) of the same compound?
**A.** 1.56 mg/L

**Q.** What does the source list for `C[C@H](N)C(=O)N[C@@H](C)C(=O)O.O=C(O)C(F)(F)F`?
**A.** MIC (Escherichia coli): > 100 mg/L; MIC (Klebsiella aerogenes): > 100 mg/L; MIC (Enterobacter cloacae): > 100 mg/L; MIC (Haemophilus influenzae): > 100 mg/L; MIC (Klebsiella pneumoniae): > 100 mg/L; MIC (Morganella morganii): > 100 mg/L; MIC (Pseudomonas aeruginosa): > 100 mg/L; MIC (Proteus mirabilis): > 100 mg/L; MIC (Serratia marcescens): > 100 mg/L; MIC (Shigella flexneri): > 100 mg/L; MIC [2]: > 100 mg/L; MIC (Streptococcus agalactiae): > 100 mg/L; MIC (Staphylococcus aureus): > 100 mg/L; MIC (Enterococcus faecalis): > 100 mg/L; MIC (Streptococcus pyogenes): > 100 mg/L; MIC (Salmonella typhimurium [3]): > 100 mg/L

**Q.** For `C[C@@H](N)C(=O)N[C@H](C)C(=O)O.O=C(O)C(F)(F)F`, which MIC (Escherichia coli) is on record?
**A.** > 100 mg/L

**Q.** What about the MIC (Klebsiella aerogenes) of the same compound?
**A.** > 100 mg/L

**Q.** What about the MIC (Enterobacter cloacae) of the same compound?
**A.** > 100 mg/L

**Q.** What about the MIC (Haemophilus influenzae) of the same compound?
**A.** > 100 mg/L

**Q.** And the MIC (Klebsiella pneumoniae)?
**A.** > 100 mg/L

**Q.** What about the MIC (Morganella morganii) of the same compound?
**A.** > 100 mg/L

**Q.** What about the MIC (Pseudomonas aeruginosa) of the same compound?
**A.** > 100 mg/L

**Q.** And the MIC (Proteus mirabilis)?
**A.** > 100 mg/L

**Q.** And the MIC (Salmonella typhimurium [1])?
**A.** > 100 mg/L

**Q.** What about the MIC (Serratia marcescens) of the same compound?
**A.** > 100 mg/L

**Q.** What about the MIC (Shigella flexneri) of the same compound?
**A.** > 100 mg/L

**Q.** What about the MIC [2] of the same compound?
**A.** > 100 mg/L

**Q.** And the MIC (Streptococcus agalactiae)?
**A.** > 100 mg/L

**Q.** And the MIC (Staphylococcus aureus)?
**A.** > 100 mg/L

**Q.** What about the MIC (Enterococcus faecalis) of the same compound?
**A.** > 100 mg/L

**Q.** And the MIC (Streptococcus pyogenes)?
**A.** > 100 mg/L

**Q.** Which results are given for `C[C@@H](NC(=O)[C@H](N)CCl)C(=O)O.O=C(O)C(F)(F)F`?
**A.** MIC (Escherichia coli): > 100 mg/L; MIC (Klebsiella aerogenes): > 100 mg/L; MIC (Enterobacter cloacae): > 100 mg/L; MIC (Haemophilus influenzae): > 100 mg/L; MIC (Klebsiella pneumoniae): > 100 mg/L; MIC (Morganella morganii): > 100 mg/L; MIC (Pseudomonas aeruginosa): > 100 mg/L; MIC (Proteus mirabilis): > 100 mg/L; MIC (Salmonella typhimurium [1]): > 100 mg/L; MIC (Serratia marcescens): > 100 mg/L; MIC (Shigella flexneri): > 100 mg/L; MIC [2]: > 100 mg/L; MIC (Streptococcus agalactiae): > 100 mg/L; MIC (Staphylococcus aureus): > 100 mg/L; MIC (Enterococcus faecalis): > 100 mg/L; MIC (Streptococcus pyogenes): > 100 mg/L

**Q.** With `N[C@@H](CCl)C(=O)O` as the compound, how does the MIC (Escherichia coli) read?
**A.** > 100 mg/L

**Q.** And the MIC (Klebsiella aerogenes)?
**A.** > 100 mg/L

**Q.** What about the MIC (Enterobacter cloacae) of the same compound?
**A.** > 100 mg/L

**Q.** What about the MIC (Haemophilus influenzae) of the same compound?
**A.** > 100 mg/L

**Q.** And the MIC (Klebsiella pneumoniae)?
**A.** > 100 mg/L

**Q.** What about the MIC (Morganella morganii) of the same compound?
**A.** > 100 mg/L

**Q.** What about the MIC (Pseudomonas aeruginosa) of the same compound?
**A.** > 100 mg/L

**Q.** What about the MIC (Proteus mirabilis) of the same compound?
**A.** > 100 mg/L

**Q.** What about the MIC (Salmonella typhimurium [1]) of the same compound?
**A.** > 100 mg/L

**Q.** What about the MIC (Serratia marcescens) of the same compound?
**A.** > 100 mg/L

**Q.** And the MIC (Shigella flexneri)?
**A.** > 100 mg/L

**Q.** And the MIC [2]?
**A.** 25 mg/L (≈ 202 µM)

**Q.** What about the MIC (Streptococcus agalactiae) of the same compound?
**A.** 3.12 mg/L (≈ 25.3 µM)

**Q.** What about the MIC (Staphylococcus aureus) of the same compound?
**A.** 3.12 mg/L (≈ 25.3 µM)

**Q.** And the MIC (Enterococcus faecalis)?
**A.** > 100 mg/L

**Q.** And the MIC (Streptococcus pyogenes)?
**A.** 3.12 mg/L (≈ 25.3 µM)

**Q.** What does the source list for `CSCC[C@H](N)C(=O)N[C@@H](CCl)C(=O)O.O=C(O)C(F)(F)F`?
**A.** MIC (Escherichia coli): 1.56 mg/L; MIC (Klebsiella aerogenes): 6.25 mg/L; MIC (Enterobacter cloacae): 6.25 mg/L; MIC (Haemophilus influenzae): 0.78 mg/L; MIC (Klebsiella pneumoniae): > 100 mg/L; MIC (Morganella morganii): 50 mg/L; MIC (Pseudomonas aeruginosa): > 100 mg/L; MIC (Proteus mirabilis): 100 mg/L; MIC (Salmonella typhimurium [1]): > 100 mg/L; MIC (Serratia marcescens): 50 mg/L; MIC (Shigella flexneri): > 100 mg/L; MIC [2]: 0.025 mg/L; MIC (Streptococcus agalactiae): 0.2 mg/L; MIC (Staphylococcus aureus): 0.025 mg/L; MIC (Enterococcus faecalis): 0.39 mg/L; MIC (Streptococcus pyogenes): > 100 mg/L

**Q.** Which MIC (Escherichia coli) does the source give for `C#CC[C@H](NC(=O)[C@@H](N)CC#C)C(=O)O.O=C(O)C(F)(F)F` (H-[Pra]-[Pra]-OH) here?
**A.** 25 mg/L

**Q.** What about the MIC (Klebsiella aerogenes) of the same compound?
**A.** > 100 mg/L

**Q.** What about the MIC (Enterobacter cloacae) of the same compound?
**A.** 50 mg/L

**Q.** What about the MIC (Haemophilus influenzae) of the same compound?
**A.** > 100 mg/L

**Q.** What about the MIC (Klebsiella pneumoniae) of the same compound?
**A.** > 100 mg/L

**Q.** And the MIC (Morganella morganii)?
**A.** > 100 mg/L

**Q.** What about the MIC (Pseudomonas aeruginosa) of the same compound?
**A.** > 100 mg/L

**Q.** What about the MIC (Proteus mirabilis) of the same compound?
**A.** > 100 mg/L

**Q.** What about the MIC (Salmonella typhimurium [1]) of the same compound?
**A.** > 100 mg/L

**Q.** And the MIC (Serratia marcescens)?
**A.** > 100 mg/L

**Q.** And the MIC (Shigella flexneri)?
**A.** 12.5 mg/L

**Q.** And the MIC [2]?
**A.** 0.78 mg/L

**Q.** What about the MIC (Streptococcus agalactiae) of the same compound?
**A.** 3.12 mg/L

**Q.** And the MIC (Staphylococcus aureus)?
**A.** 3.12 mg/L

**Q.** And the MIC (Enterococcus faecalis)?
**A.** > 100 mg/L

**Q.** And the MIC (Streptococcus pyogenes)?
**A.** > 100 mg/L

**Q.** For `C#CCC(N)C(=O)NC(CC#C)C(=O)O.O=C(O)C(F)(F)F` (stereo not drawn) (H-[Pra]-[Pra]-OH; configuration not given here), which MIC (Escherichia coli) is on record?
**A.** > 100 mg/L

**Q.** And the MIC (Klebsiella aerogenes)?
**A.** > 100 mg/L

**Q.** What about the MIC (Enterobacter cloacae) of the same compound?
**A.** > 100 mg/L

**Q.** And the MIC (Haemophilus influenzae)?
**A.** > 100 mg/L

**Q.** What about the MIC (Klebsiella pneumoniae) of the same compound?
**A.** > 100 mg/L

**Q.** What about the MIC (Morganella morganii) of the same compound?
**A.** > 100 mg/L

**Q.** What about the MIC (Pseudomonas aeruginosa) of the same compound?
**A.** > 100 mg/L

**Q.** What about the MIC (Proteus mirabilis) of the same compound?
**A.** > 100 mg/L

**Q.** What about the MIC (Salmonella typhimurium [1]) of the same compound?
**A.** > 100 mg/L

**Q.** What about the MIC (Serratia marcescens) of the same compound?
**A.** > 100 mg/L

**Q.** What about the MIC (Shigella flexneri) of the same compound?
**A.** > 100 mg/L

**Q.** What about the MIC [2] of the same compound?
**A.** 3.12 mg/L

**Q.** And the MIC (Streptococcus agalactiae)?
**A.** 6.25 mg/L

**Q.** And the MIC (Staphylococcus aureus)?
**A.** 12.5 mg/L

**Q.** And the MIC (Enterococcus faecalis)?
**A.** > 100 mg/L

**Q.** What about the MIC (Streptococcus pyogenes) of the same compound?
**A.** > 100 mg/L
